CFTR F508del cor = F508del CFTR correction, initial screen, CFBE line, single point. AID 720511, 2013. CFBE cells, YFP halide quenching; stimulated with forskolin plus potentiator P3; % fluorescence drop versus neutral controls. activity (quench increase), % at 7.58 µM. 350,000 tested, 0.36% active;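 active = mean added fluorescence quench of at least 8% versus neutral control, with both replicates also reaching 8%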;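 note: cells transiently co-express mutant CFTR-F508del with the halide-sensitive YFP; corrector assay measuring rescue of mutant channel to the surface after 24 h compound exposure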
DENV2 CPE = inhibitors of DENV2 cytopathic effect, primary screen, cell-based, plate reader, single concentration; 350,000 tested, 1.7% active; AID 651640, 2012; DENV2-infected cells, cytopathic effect rescue; CPE inhibition, % at 9.99 µM; in the data active = CPE inhibition above about 20%, passing the limit was not always enough; tested in BHK-21 cells;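 note: 0% = median of neutral control wells and 100% = median of positive control wells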
FGF22 binding = binders of human FGF22 protein, primary screen, FGF22 synaptogenesis inhibitor project, biophysical, thermal shift, single point. activity (Tm shift, normalised), % at 9.99 µM. AID 651658, 2012. Fibroblast growth factor 22 (Homo sapiens), Q9HCT0. recombinant FGF22 thermal shift, SYPRO orange fluorescence; percent of sucrose octasulfate shift, DMSO zero. 340,000 tested, 1.5% active;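 active = mean Tm shift, scaled 0 neutral to 100 positive control, at about 1.3% or above, every replicate too, limit read from the data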
Target sequence (Q9HCT0 whole entry, looked up): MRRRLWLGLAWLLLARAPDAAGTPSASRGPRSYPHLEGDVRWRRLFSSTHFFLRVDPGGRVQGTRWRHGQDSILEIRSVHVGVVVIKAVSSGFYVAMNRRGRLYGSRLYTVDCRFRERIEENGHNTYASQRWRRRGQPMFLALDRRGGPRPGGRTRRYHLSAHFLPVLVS
E-selectin induc = E-selectin induction in HUVECs, primary screen, imaging, HUVEC, immunofluorescence imaging, single point | P16581 | activation, % at 7.58 µM | AID 686992, 2013 | 260,000 tested, 0.37% active | normalized: neutral wells 0, TNF-alpha wells 100;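 active = mean E-selectin-positive cell signal at least 10% of the positive control, reached in at least 60% of replicates, without over 20% cell loss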
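Read-out basis: % PE-positive cells; Test system: HUVEC primary endothelial cells; Technique: immunofluorescence imaging; Dosing: single-point compound dose.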
ERAP1 HTS inh = human ERAP1 aminopeptidase inhibitors, primary screen, biochemical, single point, plate reader; recombinant ERAP1, Leu-AMC fluorescence, 60 min; inhibition, % at 10.7 µM; 340,000 tested, 0.15% active; AID 652197, 2013;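 active = mean replicate inhibition of at least 30%, or all replicates individually reaching that 30% level; inactive = mean below 30% and not every replicate reaching it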;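 note: 0% = neutral control wells and 100% = L-leucinethiol positive control wells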
An asterisk follows results filed as active. Shown are actives, neighbours in structure and some others; about 3.7% of the full set was active somewhere.

For CN(C)CCCNC(=O)C[C@H]1CC[C@@H]2[C@@H](COc3ccc(NC(=O)NC4CCCC4)cc3C(=O)N2C)O1 the results were CFTR F508del cor -1 and E-selectin induc 0.
For COc1ccc(CCNC(=O)c2cc3cccc(OC)c3oc2=O)cc1OC the results were DENV2 CPE 4, FGF22 binding 0 and ERAP1 HTS inh 0.
CCC(=O)N1CCC2(CC1)CN(S(C)(=O)=O)[C@H](CO)c1c2c2ccc(OC)cc2n1C was read as CFTR F508del cor 3, DENV2 CPE -1, FGF22 binding 0, E-selectin induc 0 and ERAP1 HTS inh 1.
`C[C@@H]1CCCCO[C@H](CN(C)S(C)(=O)=O)[C@@H](C)CN([C@H](C)CO)C(=O)c2cc(NC(=O)CCC(F)(F)F)ccc2O1` gave CFTR F508del cor 2, DENV2 CPE 116*, FGF22 binding 1, E-selectin induc 0 and ERAP1 HTS inh -2.
For CCOc1ccc(NC(=O)CSc2nc(N)c(-c3ccccc3)c(=O)[nH]2)cc1 the results were CFTR F508del cor -3, DENV2 CPE -2, FGF22 binding 42 and ERAP1 HTS inh -1.
`C[C@H](CO)N1C[C@H](C)[C@H](CN(C)Cc2cccc(F)c2)Oc2ncc(C3=CCCCC3)cc2C1=O` gave CFTR F508del cor 0, DENV2 CPE 23*, FGF22 binding 0, E-selectin induc 0 and ERAP1 HTS inh 0.
`C[C@@H]1CCCCO[C@@H](CN(C)C(=O)Cc2ccccc2)[C@@H](C)CN([C@H](C)CO)C(=O)c2cc(NC(=O)c3ccncc3)ccc2O1` gave CFTR F508del cor 0, DENV2 CPE -9, FGF22 binding 0, E-selectin induc 1 and ERAP1 HTS inh -2.
`CSc1nnc(-c2cccs2)n1C` gave CFTR F508del cor -1, DENV2 CPE 8, FGF22 binding 43* and ERAP1 HTS inh 4.
For O=c1c2c([N+](=O)[O-])cc([N+](=O)[O-])cc2sn1Cc1ccccc1 the results were CFTR F508del cor -4, DENV2 CPE 16, FGF22 binding 0, E-selectin induc 0 and ERAP1 HTS inh 88*.
`O=C1N=c2ccccc2=C1c1sc(NS(=O)(=O)Cc2ccccc2)nc1O` gave CFTR F508del cor -1, DENV2 CPE 6, FGF22 binding 1.3*, E-selectin induc -1 and ERAP1 HTS inh 2.
`C[C@@H]1CN([C@@H](C)CO)C(=O)c2cc(C#CC3CC3)cnc2O[C@H]1CN(C)C(=O)c1ccncc1` gave CFTR F508del cor -1 and E-selectin induc 1.
COCCCN=C1NN=C(c2cc(C)n(-c3ccccc3)c2C)CS1 was read as CFTR F508del cor -5, DENV2 CPE -4, FGF22 binding 0 and ERAP1 HTS inh -2.
For OCC(O)C1OC(Nc2ccc(Br)cc2)C(O)C1O (stereo unspecified) the results were DENV2 CPE 18, FGF22 binding 43* and ERAP1 HTS inh 3.
`CCC(=O)N1CCCCN2[C@@H](CO)[C@@H](c3ccc(C#Cc4cccnc4)cc3)[C@@H]2C1` gave CFTR F508del cor 3, DENV2 CPE 23*, FGF22 binding 0, E-selectin induc 0 and ERAP1 HTS inh 3.
For O=C(c1ccccc1O)N1CCOCC1 the results were CFTR F508del cor -3, DENV2 CPE -6, FGF22 binding 43*, E-selectin induc 0 and ERAP1 HTS inh -6.
COc1ccc(N=Nc2c(N)nn(C)c2N)cc1 was read as CFTR F508del cor -1, DENV2 CPE -1, FGF22 binding 44*, E-selectin induc 1 and ERAP1 HTS inh 9.
For O=C(Cn1nnc2c(cnn2-c2ccc(F)cc2)c1=O)Nc1ccccc1C(F)(F)F the results were CFTR F508del cor 4, FGF22 binding 43* and ERAP1 HTS inh 4.

Screening data deposited in PubChem BioAssay by Broad Institute.
